Results published in the array DNA melting data of Ke et al. (doi:10.1101/2024.01.08.574731).

What was measured:
[1] = folding enthalpy; higher = less favourable; fluorescence melt of hairpins on a sequencing array, two-state fit; conditions: sodium 0.088 M
In short: (§1)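 Melting temperature and folding enthalpy were obtained by bootstrapped two-state fitting. Fits used Cy3 fluorescence of library hairpins with annealed Cy3 and quencher oligos on a sequenced MiSeq flow cell, imaged in 50 mM Na-HEPES pH 8.0, 25 mM NaCl in 2.5 °C steps up to 60 °C and normalised to pre-quench Cy3 and control constructs. Four replicates were combined by inverse-variance weighting, and fitted temperatures were raised by 9.35 °C to match UV melts.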

[2] = melting temperature; fluorescence melt of hairpins on a sequencing array, two-state fit, raised by 9.35 °C to match UV melts; conditions: sodium 0.088 M
In short: as §1

Row | Sequence | folding enthalpy [1] | Tm [2]
1 | GGGGGCGAAAGCCAACCC ((((((....)))..))) | -17.9 kcal/mol | 52.7 °C
2 | GGCAAATCGAAAGATGCC (((..(((....)))))) | -29.8 kcal/mol | 47.6 °C
3 | GGTCTCGAAAGAGGAACC ((((((....)))..))) | -16.9 kcal/mol | 35.1 °C
4 | GTGGGCGAAAGCCCCCAC ((((((....)))..))) | -7.28 kcal/mol | 38.7 °C
5 | GTGATCGAAAGATTGCAC ((((((....)))..))) | -14.5 kcal/mol | 30.4 °C
6 | GCGAGACTTCGC ((((....)))) | -10.4 kcal/mol | 56.6 °C
7 | GCAGCCGAAAGGCCGTGC ((((((....)))..))) | -13.3 kcal/mol | 41.9 °C
8 | GCGGGAGTCCGC ((((....)))) | -23.6 kcal/mol | 55.7 °C
9 | GATCGGATGGCCGATC ((((((....)))))) | -29.9 kcal/mol | 56.1 °C
10 | CGAACGGAAACGTAGTCG ((((((....)))..))) | -10.8 kcal/mol | 26.4 °C
11 | GATCCTAACGAGGATC ((((((....)))))) | -44.8 kcal/mol | 50.6 °C
12 | GATCATTTGATGATC ((((((...)))))) | -38.2 kcal/mol | 46.6 °C
13 | GTGCATCGAAAGATACAC (((.(((....))).))) | -35.2 kcal/mol | 47 °C
14 | GCCCGCGAAAGCGTGGGC ((((((....)))..))) | -24.9 kcal/mol | 68.6 °C
15 | GATCTTGACCAAGATC ((((((....)))))) | -38.3 kcal/mol | 49.3 °C
16 | GCATAGCGAAAGCCTTGC (((..((....))..))) | -13.9 kcal/mol | 36.9 °C
17 | GCCAGGCGAAAGCCACGC ((..(((....)))..)) | -13.1 kcal/mol | 38.8 °C
18 | GATCGGCTTCCCGATC ((((((....)))))) | -35.5 kcal/mol | 56.4 °C
19 | GCTAAGCGAAAGCCTTGC ((.(.((....)).).)) | -13.1 kcal/mol | 34.6 °C
20 | GGAAACGGAAACATTTCC (((((.(....).))))) | -28.4 kcal/mol | 31.3 °C
21 | GTGAACGAAAGTTGCCAC ((((((....)))..))) | -9.75 kcal/mol | 25.9 °C
22 | GTAGATGGAAACATCTGC (.(((((....))))).) | -20.8 kcal/mol | 45.6 °C
23 | GATCAGCGTGCTGATC ((((((....)))))) | -37.1 kcal/mol | 67.2 °C
24 | GCTAACGGAAACATTAGC (((((.(....).))))) | -23.1 kcal/mol | 32.9 °C

Row | Sequence | folding enthalpy [1] | Tm [2]
25 | GCAGCTGGAAACAGCTAC (.(((((....))))).) | -14 kcal/mol | 42.1 °C
26 | GCGCACGAAAGTGCCGC ((((((....))).))) | -17.5 kcal/mol | 62 °C
27 | GCGTGCGAAAGCACTCGC ((((((....)))..))) | -12.4 kcal/mol | 51.5 °C
28 | GTAAAAGGAAACTTTTGC (.(((((....))))).) | -24.1 kcal/mol | 33.5 °C
29 | GTCCACGGAAACGTAGAC (((.(((....))).))) | -26.6 kcal/mol | 41 °C
30 | GATCGGTCGTCCGATC ((((((....)))))) | -40.9 kcal/mol | 60.2 °C
31 | GATCCACGATTGGATC ((((((....)))))) | -37 kcal/mol | 48 °C
32 | GCTTTCCGAAAGGAAGC (((.(((....)))))) | -21.1 kcal/mol | 52.3 °C
33 | GCACACGAAAGTGCGTGC ((((((....)))..))) | -17 kcal/mol | 52.1 °C
34 | GCTGTCGAAAGACCAGC ((((((....))).))) | -20.8 kcal/mol | 51.3 °C
35 | GCATTAGGAAACTAACGC ((.((((....)))).)) | -22.6 kcal/mol | 31.7 °C
36 | GCAGGGCGAAAGCCTGC (((.(((....)))))) | -20.3 kcal/mol | 68 °C
37 | GAGTGCGGAAACGTGCTC (((..((....))..))) | -38 kcal/mol | 49.5 °C
38 | GCGGCTCCCGC ((((...)))) | -23.7 kcal/mol | 56.9 °C
39 | GCCGTATCGAAAGATGGC (((..(((....)))))) | -9.59 kcal/mol | 47.4 °C
40 | AGTGGGAAACCACT (((((....))))) | -19.5 kcal/mol | 49.8 °C
41 | GATCGCTACGGCGATC ((((((....)))))) | -40.5 kcal/mol | 67.8 °C
42 | GATCGCAAACGCGATC ((((((....)))))) | -42.1 kcal/mol | 64.8 °C
43 | GGTTATGGAAACACAACC ((((.((....)).)))) | -24.6 kcal/mol | 33.8 °C
44 | GTGCATGGAAACGTGCAC (((((.(....).))))) | -47 kcal/mol | 55.8 °C
45 | GTACTGGGAAACCGGTAC ((((.((....)).)))) | -35.3 kcal/mol | 50.1 °C
46 | GTTGCCGAAAGGCTTAAC ((((((....)))..))) | -8.96 kcal/mol | 26.6 °C
47 | GCTTTGCGAAAGCAGAGC (((.(((....))).))) | -43.8 kcal/mol | 56.5 °C
48 | GATCCGTGGACGGATC ((((((....)))))) | -41 kcal/mol | 62.9 °C

Row | Sequence | folding enthalpy [1] | Tm [2]
49 | GATCAGCTGGCTGATC ((((((....)))))) | -34.1 kcal/mol | 64.4 °C
50 | GGGTAACGAAAGTTCCCC (((.(((....))).))) | -27.4 kcal/mol | 50.6 °C
51 | GCGTGCGACGC ((((...)))) | -13.9 kcal/mol | 61 °C
52 | GATCTTATAGAAGATC ((((((....)))))) | -30 kcal/mol | 39.5 °C
53 | GATCGTGCTAACGATC ((((((....)))))) | -37.7 kcal/mol | 66.3 °C
54 | GACAACGAAAGTTGGGTC ((((((....)))..))) | -15.7 kcal/mol | 49.8 °C
55 | GGACTCGGAAACAAGTCC (((((.(....).))))) | -27.8 kcal/mol | 42.2 °C
56 | GGTCCCGAAAGGGGTACC ((((((....)))..))) | -17.2 kcal/mol | 44.9 °C
57 | GTTACCGAAAGGTCGAAC ((((((....)))..))) | -9.83 kcal/mol | 28.2 °C
58 | TTCCGGAAACGGAA (((((....))))) | -18.6 kcal/mol | 48.7 °C
59 | GCGGTAGCGAAAGCTCGC (((..(((....)))))) | -15.5 kcal/mol | 52.8 °C
60 | GCTATGCGAAAGCTAAGC (((..((....))..))) | -17.2 kcal/mol | 47.6 °C
61 | GGCTCGGGAAACCGGGTC (.(.(((....))).).) | -28.2 kcal/mol | 46.9 °C
62 | GCCGGAGGAAACCCCAGC ((.((.(....).)).)) | -6.86 kcal/mol | 16.8 °C
63 | GCGCGGGGAAACCCGCAC (.(((((....))))).) | -8.32 kcal/mol | 53.9 °C
64 | GTCAACACGAAAGTGGAC (((..(((....)))))) | -19.3 kcal/mol | 38.6 °C
65 | GTAGGCGAAAGCCAGTAC ((((((....)))..))) | -8.17 kcal/mol | 27.4 °C
66 | GAATGGGGAAACCTGTTC (((..((....))..))) | -13.1 kcal/mol | 29.9 °C
67 | GTGTTTGGAAACAAATAC ((.((((....)))).)) | -29 kcal/mol | 41.2 °C
68 | GCTCACGAAAGTGTTAGC ((((((....)))..))) | -21.6 kcal/mol | 40.8 °C
69 | GAGAGTGGAAACACTTTC ((.((((....)))).)) | -19.4 kcal/mol | 37.6 °C
70 | GCTTACCGAAAGGTCAGC (((.(((....))).))) | -27.8 kcal/mol | 50.3 °C
71 | GCGTACGGAAACGCACGC ((((.((....)).)))) | -46.7 kcal/mol | 55.4 °C
72 | GTAGTTCCGAAAGGATAC (((..(((....)))))) | -11.6 kcal/mol | 27.7 °C

Row | Sequence | folding enthalpy [1] | Tm [2]
73 | GCGCTGGGAAACTAGCGC (((((.(....).))))) | -32.4 kcal/mol | 67.1 °C
74 | GCTTACGAAAGTATAGC ((((((....))).))) | -23.4 kcal/mol | 44.6 °C
75 | GTCACCGAAAGGTCGAC ((((((....))).))) | -20.1 kcal/mol | 48.1 °C
76 | GATCCAGCTATGGATC ((((((....)))))) | -33.5 kcal/mol | 58.8 °C
77 | GAGGTTGGAAACAGCCTC ((((.((....)).)))) | -32.4 kcal/mol | 50.1 °C
78 | GCATCGAAAGATGC (((((....))))) | -31.8 kcal/mol | 69.2 °C
79 | GTCCAACGAAAGTTAGAC (((.(((....))).))) | -29.6 kcal/mol | 38.5 °C
80 | GAAAACGAAAGTTCTTC ((((((....))).))) | -17.8 kcal/mol | 36.1 °C
81 | GGTGGACGAAAGTCACC (((.(((....)))))) | -25.5 kcal/mol | 55.3 °C
82 | GAAGTTGGAAACAATTTC (((.(((....))).))) | -20.4 kcal/mol | 35 °C
83 | CGTGCGGAAACGCGGACG ((((((....)))..))) | -19.2 kcal/mol | 47 °C
84 | GAAGGCGGAAACGTCTTC ((((.((....)).)))) | -45.1 kcal/mol | 53.1 °C
85 | GCACTGCGAAAGCAGAGC ((.((((....)))).)) | -20.7 kcal/mol | 65.9 °C
86 | GGCTGAGGAAACTTAGCC ((((.((....)).)))) | -36.3 kcal/mol | 50.2 °C
87 | GATCTAATCATAGATC ((((((....)))))) | -34.8 kcal/mol | 38.6 °C
88 | GGTGTAGGAAACTGTACC (((..((....))..))) | -19.3 kcal/mol | 29.6 °C
89 | GATCTAAGCATAGATC ((((((....)))))) | -32.2 kcal/mol | 40.3 °C
90 | GATCCCCCTGGGATC ((((((...)))))) | -38.4 kcal/mol | 62.1 °C
91 | GGGGTCGAAAGACGGCCC ((((((....)))..))) | -22.1 kcal/mol | 48.9 °C
92 | GATCCTATCAAGGATC ((((((....)))))) | -34.3 kcal/mol | 54.6 °C
93 | GAGCCTCCGAAAGGACTC (((..(((....)))))) | -11.8 kcal/mol | 31.9 °C
